These results are taken from ChEMBL document CHEMBL3576859, “Novel benzamide-based histamine h3 receptor antagonists: the identification of two candidates for clinical development” (ACS Med Chem Lett, 2015).

Calls of active or inactive are those of the source. The rule behind the calls is not given here. Some results are limits rather than exact numbers.

One data set has as its target Cytochrome P450 2C19 (Homo sapiens, UniProt P33261). Description: Inhibition of CYP2C19 (unknown origin). The class given is ADME. In outline: (§1)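 CYP1A2, 2C9, 2C19, 2D6 and 3A4 inhibition measured and reported as IC₅₀ (μM).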
The species entered for another data set is Mus musculus. Description: Toxicity in mouse. Format: organism-based. Particulars: in vivo.
The nature of data set [1]: Half life in Sprague-Dawley rat at 1 mg/kg, iv. Format: ADME, organism-based. To be noted: in vivo.
Another data set has as its target Histamine H3 receptor (Homo sapiens, UniProt Q9Y5N1). The data set is described as follows: Displacement of N-[3H]methylhistamine from human histamine H3 receptor expressed in human SK-N-MC cells after 45 mins. Format: cell-based.
The test system of data set [2] is Rattus norvegicus. The data set is described as follows: Toxicity in rat assessed as decrease in locomotor activity at 250 mg/kg, po administered up to 28 days. Format: organism-based. Particulars: in vivo, 672 h. In short, it runs like this: (§2)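 Rats dosed orally at up to 250 mg/kg daily for up to 28 days. Monitored for clinical signs (salivation, activity), body weight, food consumption and clinical pathology; NOAEL derived.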

Data set [3] is described as follows: Elimination half life in human at 5 mg. Format: ADME, organism-based. Particulars: in vivo, read-out: beta t1/2 (converted). In outline: (§3)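 Mean elimination half-life determined in human dose groups receiving 2 mg and 5 mg.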
Data set [4] has as its system Rattus norvegicus. Description: Toxicity in rat assessed as decrease in food consumption at 250 mg/kg, po administered up to 28 days. The class given is organism-based. Particulars: in vivo, 672 h. In short, it runs like this: as §2
The target of data set [5] is Voltage-gated inwardly rectifying potassium channel KCNH2 (Homo sapiens, UniProt Q12809). The data set is described as follows: Displacement of [3H]-astemizole from human ERG expressed in HEK293 cells after 60 mins by scintillation counting analysis. Format: cell-based.
Data set [6] in a line: Plasma protein binding in human. Format: ADME, cell-free. To be noted: read-out: PPB (converted).
The target in data set [7] is Voltage-gated L-type calcium channel (Rattus norvegicus, UniProt P22002+Q02485+P27732). The data set is described as follows: Binding affinity to rat L-type calcium channel at 1 uM.
Data set [8] is described as follows: Apparent permeability across apical to basolateral side in human Caco2 cells at 10 uM after 60 mins by LC/MS/MS analysis. To be noted: Caco-2. The class given is ADME, cell-based. In outline:
(§4)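 Caco-2 monolayer permeability measured in both directions, apical-to-basolateral and basolateral-to-apical. Reported as P_app (×10−⁶ cm/s), given as A−B/B−A pairs.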

The next data set addresses Cytochrome P450 2C9 (Homo sapiens, UniProt P11712). Description: Inhibition of CYP2C9 (unknown origin). Format: ADME. In outline:
as §1

Data set [9] in a line: Drug uptake in Sprague-Dawley rat brain at 3 mg/kg, po measured at 1 hr. The class given is ADME, organism-based. To be noted: read-out: Drug uptake. In outline:
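Rats dosed orally at 3 mg/kg. Brain drug concentration (μM) measured at 1 h post-dose.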

The nature of data set [10]: Oral bioavailability in Sprague-Dawley rat at 10 mg/kg. Particulars: in vivo. Format: ADME, organism-based.
A short description of data set [11]: Elimination half life in human at 2 mg. Particulars: in vivo, read-out: beta t1/2 (converted). The class given is ADME, organism-based. In short, it runs like this: as §3
Data set [12] can be described thus: Metabolic stability in human liver microsomes assessed as compound remaining at 1 uM after 15 mins. The class given is ADME. Particulars: read-out: Stability. In short, it runs like this: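 Compound incubated with human liver microsomes for 15 min. Read-out is percent parent remaining.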
Data set [13] deals with Rattus norvegicus. Description: Toxicity in rat assessed as decrease in body weight at 250 mg/kg, po administered up to 28 days. To be noted: in vivo, 672 h. Format: organism-based. In short, it runs like this:
as §2

Data set [14] is described as follows: Clearance in Sprague-Dawley rat. Format: ADME, organism-based. To be noted: in vivo.
For data set [15], the system named is Rattus norvegicus. Description: Toxicity in rat assessed as clinical pathology alteration at 250 mg/kg, po administered up to 28 days. To be noted: in vivo, 672 h. The class given is organism-based. In short, it runs like this:
as §2

In another data set the target is Cytochrome P450 3A4 (Homo sapiens, UniProt P08684). The data set is described as follows: Inhibition of CYP3A4 (unknown origin). Format: ADME. In short, it runs like this:
as §1

Data set [16] in a line: Apparent permeability across basolateral to apical side in human Caco2 cells at 10 uM […] by LC/MS/MS analysis. The class given is ADME, cell-based. Particulars: Caco-2. In short, it runs like this:
as §4

For data set [17], the system named is Rattus norvegicus. The data set is described as follows: Toxicity in Sprague-Dawley rat assessed as increase in locomotor activity at 10 mg/kg, sc. Particulars: in vivo. The class given is organism-based.
A further data set concerns Canis familiaris. The data set is described as follows: Toxicity in dog at 10 to 75 mg/kg/day administered for 5 days. Format: organism-based, Canis lupus familiaris. To be noted: in vivo, 120 h.
In data set [18] the test system is Rattus norvegicus. Description: Toxicity in rat assessed as induction of mild and sporadic salivation at 250 mg/kg, po administered up to 28 days. The class given is organism-based. Particulars: in vivo, 672 h. In outline: as §2
For the next data set, the target named is Cytochrome P450 2D6 (Homo sapiens, UniProt P10635). The data set is described as follows: Inhibition of CYP2D6 (unknown origin). The class given is ADME. In outline:
as §1

Data set [19] relates to Rattus norvegicus. Description: Wake-promoting activity in Sprague-Dawley rat assessed as increase in time spent awake at 10 mg/kg, sc administered during light sleep phase measured over first 6 hrs post-treatment. The class given is functional. In short, it runs like this: (§5)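 Rats treated during the light sleep phase. Time awake, NREM and REM sleep duration scored over the first 6 h post-treatment.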

Data set [20] is described as follows: Toxicity in po dosed rat administered up to 28 days. Format: organism-based. To be noted: in vivo. In outline: as §2
The test system of data set [21] is Rattus norvegicus. Description: Toxicity in Sprague-Dawley rat assessed as effect on rapid eye movement sleep at 10 mg/kg, sc administered during light sleep phase measured over first 6 hrs post-treatment. The class given is organism-based. To be noted: in vivo.
Data set [22] in a line: Volume of distribution at steady state in Sprague-Dawley rat. Format: ADME, organism-based. Particulars: in vivo, read-out: Vdss.
The species named for the next data set is Homo sapiens. The data set is described as follows: Toxicity in human assessed as insomnia. The class given is organism-based. To be noted: in vivo.
In data set [23] the test system is Rattus norvegicus. The data set is described as follows: Wake-promoting activity in Sprague-Dawley rat assessed as decrease in non-rapid eye movement sleep duration at 10 mg/kg, sc administered during light sleep phase measured over first 6 hrs post-treatment. The class given is functional, organism-based. In short, it runs like this:
as §5

The test system of data set [24] is Rattus norvegicus. Description: Ex vivo histamine H3 receptor occupancy in Sprague-Dawley rat striatum at 3 mg/kg, po measured at 1 hr by autoradiographic analysis. The class given is functional. In outline:
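After a 3 mg/kg oral dose in rats, ex vivo H3 receptor occupancy was determined by autoradiography at 1 h. Values are mean ± SD.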

The target in the next data set is T1, Cytochrome P450 1A2 (Homo sapiens, UniProt P05177).
T1 sequence (P05177 whole entry): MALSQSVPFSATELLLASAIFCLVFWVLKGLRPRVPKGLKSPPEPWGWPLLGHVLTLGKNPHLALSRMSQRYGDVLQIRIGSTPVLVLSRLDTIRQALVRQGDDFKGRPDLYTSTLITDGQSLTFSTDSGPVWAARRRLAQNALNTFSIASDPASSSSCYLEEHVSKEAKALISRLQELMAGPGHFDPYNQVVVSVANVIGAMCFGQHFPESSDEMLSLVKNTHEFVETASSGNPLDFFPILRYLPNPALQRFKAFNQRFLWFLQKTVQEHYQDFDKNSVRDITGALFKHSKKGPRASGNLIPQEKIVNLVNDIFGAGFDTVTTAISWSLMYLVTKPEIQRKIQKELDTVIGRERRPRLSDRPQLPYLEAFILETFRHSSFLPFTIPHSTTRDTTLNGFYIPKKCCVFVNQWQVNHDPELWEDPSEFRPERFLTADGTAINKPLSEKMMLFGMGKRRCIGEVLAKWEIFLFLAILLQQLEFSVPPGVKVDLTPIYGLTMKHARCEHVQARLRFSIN
The data set is described as follows: Inhibition of CYP1A2 (unknown origin). The class given is ADME. In outline: as §1

Data set [25] can be described thus: Metabolic stability in Sprague-Dawley rat liver microsomes assessed as compound remaining at 1 uM after 15 mins. Particulars: read-out: Stability. Format: ADME. In outline:
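Rat liver microsomes incubated with compound for 15 min. Stability expressed as percent of parent remaining.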

Sequence of Histamine H3 receptor (Q9Y5N1 whole entry): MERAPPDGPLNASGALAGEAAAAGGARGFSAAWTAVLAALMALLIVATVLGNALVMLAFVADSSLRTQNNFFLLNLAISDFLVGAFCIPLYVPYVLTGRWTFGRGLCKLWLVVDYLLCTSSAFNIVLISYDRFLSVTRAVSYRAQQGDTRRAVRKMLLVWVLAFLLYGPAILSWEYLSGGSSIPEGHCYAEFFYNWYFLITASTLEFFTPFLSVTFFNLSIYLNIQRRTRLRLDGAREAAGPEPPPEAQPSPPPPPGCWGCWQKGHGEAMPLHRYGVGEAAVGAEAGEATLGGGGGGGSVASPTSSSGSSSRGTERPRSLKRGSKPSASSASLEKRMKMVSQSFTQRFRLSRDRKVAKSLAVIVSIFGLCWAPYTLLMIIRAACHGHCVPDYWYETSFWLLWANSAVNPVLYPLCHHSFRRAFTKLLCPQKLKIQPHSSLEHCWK
Sequence of Voltage-gated inwardly rectifying potassium channel KCNH2 (Q12809 whole entry): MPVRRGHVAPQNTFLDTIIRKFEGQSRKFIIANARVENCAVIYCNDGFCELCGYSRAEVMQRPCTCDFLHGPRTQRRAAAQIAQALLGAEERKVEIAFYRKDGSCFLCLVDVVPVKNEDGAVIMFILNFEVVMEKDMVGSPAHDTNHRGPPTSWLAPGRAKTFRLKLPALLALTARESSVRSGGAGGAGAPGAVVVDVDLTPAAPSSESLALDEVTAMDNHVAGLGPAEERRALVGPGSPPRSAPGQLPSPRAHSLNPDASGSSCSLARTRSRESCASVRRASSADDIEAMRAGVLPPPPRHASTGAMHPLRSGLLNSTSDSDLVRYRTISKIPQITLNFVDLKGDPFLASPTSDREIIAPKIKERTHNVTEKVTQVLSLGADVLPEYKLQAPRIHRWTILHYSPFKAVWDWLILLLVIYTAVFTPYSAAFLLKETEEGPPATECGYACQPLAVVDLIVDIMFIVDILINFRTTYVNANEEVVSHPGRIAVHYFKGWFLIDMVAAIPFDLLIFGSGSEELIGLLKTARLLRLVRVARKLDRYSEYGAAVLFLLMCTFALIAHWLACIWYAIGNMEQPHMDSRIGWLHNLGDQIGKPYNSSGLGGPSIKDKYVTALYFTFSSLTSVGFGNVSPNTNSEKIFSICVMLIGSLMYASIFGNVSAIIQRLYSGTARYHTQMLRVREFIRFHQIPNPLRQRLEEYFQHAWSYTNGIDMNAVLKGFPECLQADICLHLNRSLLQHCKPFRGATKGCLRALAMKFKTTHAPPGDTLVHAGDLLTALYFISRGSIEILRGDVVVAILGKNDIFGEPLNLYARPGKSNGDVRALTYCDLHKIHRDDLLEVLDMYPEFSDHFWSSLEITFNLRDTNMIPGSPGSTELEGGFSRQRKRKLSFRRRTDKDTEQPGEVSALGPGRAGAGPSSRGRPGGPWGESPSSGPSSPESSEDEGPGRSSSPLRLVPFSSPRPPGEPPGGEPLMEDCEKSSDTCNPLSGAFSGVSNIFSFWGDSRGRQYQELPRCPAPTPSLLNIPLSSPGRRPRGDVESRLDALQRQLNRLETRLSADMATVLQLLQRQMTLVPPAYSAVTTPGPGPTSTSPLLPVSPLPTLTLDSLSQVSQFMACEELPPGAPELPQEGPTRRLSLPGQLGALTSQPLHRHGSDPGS
Sequence of Cytochrome P450 2D6 (P10635 whole entry): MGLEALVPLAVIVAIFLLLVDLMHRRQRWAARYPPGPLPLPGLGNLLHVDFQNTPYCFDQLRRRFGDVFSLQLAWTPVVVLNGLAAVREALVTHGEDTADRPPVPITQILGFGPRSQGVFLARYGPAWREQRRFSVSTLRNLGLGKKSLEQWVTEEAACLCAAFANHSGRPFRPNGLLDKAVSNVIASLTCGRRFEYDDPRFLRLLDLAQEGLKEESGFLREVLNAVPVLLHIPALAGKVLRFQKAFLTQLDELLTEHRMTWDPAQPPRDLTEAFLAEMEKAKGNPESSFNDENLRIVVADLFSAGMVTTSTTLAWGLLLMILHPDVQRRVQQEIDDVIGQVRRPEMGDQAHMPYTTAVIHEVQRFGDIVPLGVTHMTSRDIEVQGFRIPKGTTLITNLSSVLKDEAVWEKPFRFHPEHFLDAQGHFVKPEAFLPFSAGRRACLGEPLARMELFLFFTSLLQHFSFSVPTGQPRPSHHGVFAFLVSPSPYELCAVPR
Sequence of Cytochrome P450 2C19 (P33261 whole entry): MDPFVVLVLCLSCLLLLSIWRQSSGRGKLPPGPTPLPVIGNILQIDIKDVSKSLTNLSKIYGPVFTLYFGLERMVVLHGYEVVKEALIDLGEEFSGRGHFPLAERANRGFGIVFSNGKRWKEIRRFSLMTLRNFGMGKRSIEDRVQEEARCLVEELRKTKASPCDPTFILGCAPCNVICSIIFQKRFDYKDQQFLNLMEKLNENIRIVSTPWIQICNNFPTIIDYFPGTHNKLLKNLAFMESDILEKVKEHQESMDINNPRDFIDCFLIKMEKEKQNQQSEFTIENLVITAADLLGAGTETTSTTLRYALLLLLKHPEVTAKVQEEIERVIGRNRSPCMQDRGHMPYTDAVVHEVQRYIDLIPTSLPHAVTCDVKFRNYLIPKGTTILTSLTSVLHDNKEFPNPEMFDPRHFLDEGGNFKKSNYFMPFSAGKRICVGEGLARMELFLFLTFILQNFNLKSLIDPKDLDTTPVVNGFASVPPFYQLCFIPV
Sequence of Cytochrome P450 3A4 (P08684 whole entry): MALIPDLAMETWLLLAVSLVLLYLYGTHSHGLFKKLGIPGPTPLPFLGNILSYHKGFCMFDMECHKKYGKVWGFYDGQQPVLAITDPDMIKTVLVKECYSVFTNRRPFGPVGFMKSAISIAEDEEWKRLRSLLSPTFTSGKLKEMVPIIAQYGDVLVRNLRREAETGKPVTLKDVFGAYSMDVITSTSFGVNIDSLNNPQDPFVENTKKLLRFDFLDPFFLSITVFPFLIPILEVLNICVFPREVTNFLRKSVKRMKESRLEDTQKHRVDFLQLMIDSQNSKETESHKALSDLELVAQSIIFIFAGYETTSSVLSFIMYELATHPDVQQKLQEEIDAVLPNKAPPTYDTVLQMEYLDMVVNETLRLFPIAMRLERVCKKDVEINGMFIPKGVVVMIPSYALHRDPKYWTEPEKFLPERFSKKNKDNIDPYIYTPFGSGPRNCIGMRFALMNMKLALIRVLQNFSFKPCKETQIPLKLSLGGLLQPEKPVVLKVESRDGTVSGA
Sequence of Cytochrome P450 2C9 (P11712 whole entry): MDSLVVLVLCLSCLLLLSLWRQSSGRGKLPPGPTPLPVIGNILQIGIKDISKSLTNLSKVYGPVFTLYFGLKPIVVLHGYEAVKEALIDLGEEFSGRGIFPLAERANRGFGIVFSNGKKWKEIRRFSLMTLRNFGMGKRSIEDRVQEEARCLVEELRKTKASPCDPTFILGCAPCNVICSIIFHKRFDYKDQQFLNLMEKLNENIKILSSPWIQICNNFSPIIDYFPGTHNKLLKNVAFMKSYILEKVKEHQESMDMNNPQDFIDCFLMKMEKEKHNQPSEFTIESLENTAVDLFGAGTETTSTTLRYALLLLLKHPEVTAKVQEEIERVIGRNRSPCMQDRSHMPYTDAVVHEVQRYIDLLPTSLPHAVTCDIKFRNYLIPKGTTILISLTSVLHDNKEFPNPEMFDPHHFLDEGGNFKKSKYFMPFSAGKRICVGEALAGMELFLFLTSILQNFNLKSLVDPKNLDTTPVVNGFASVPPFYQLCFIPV

For the molecule `CC(C)N1CCN(C(=O)c2ccc(CN3CCOCC3)cc2)CC1.O=C(O)/C=C\C(=O)O`, the IC50 against Cytochrome P450 2C19 was greater than 40 µM; in data set [5], greater than 10 µM; on Cytochrome P450 2C9, greater than 40 µM; at Cytochrome P450 3A4, greater than 40 µM; on Cytochrome P450 2D6 it was greater than 40 µM; against Cytochrome P450 1A2, greater than 40 µM. In addition, the Activity entry in the data set listed under Mus musculus is “Non-toxic”; with Rattus norvegicus [2] it was “Toxic”; in the data set on Rattus norvegicus [4] it was “Toxic”; in data set [7] it was “Not Active”; with Rattus norvegicus [13], “Toxic”; with Rattus norvegicus [15] it was “Toxic”. Also, the Activity entry with Rattus norvegicus [17] is on record as “Non-toxic”; in the data set on Canis familiaris it was “Non-toxic”; in the data set with Rattus norvegicus [18] it was “Toxic”; with Rattus norvegicus [21], “Non-toxic”; in the data set listed under Homo sapiens, “Toxic”. For the same molecule, the half-life in data set [1] was 3.2 h; in data set [3], 56.1 h; in [11] it was 49.1 h. Moreover, at Histamine H3 receptor, affinity was put at a Ki of 0.0025 µM. Besides, the fraction unbound in [6] was 0.876. Moreover, the Papp A→B at 1 h, 10 µM in data set [8] is 22.4 ×10⁻⁶ cm/s. The concentration at 1 h in data set [9] turned out to be 5.37 µM. In data set [10], this molecule gave a bioavailability of 62%. Also, in data set [12], the remaining at 0.25 h, 1 µM worked out at 65%. For the same molecule, the clearance in data set [14] was 12.8 mL/min/kg. Further, the Papp B→A at 10 µM in data set [16] worked out at 20.9 ×10⁻⁶ cm/s. The Time with Rattus norvegicus [19] amounted to 1 h. The molecule further returned an NOAEL at 672 h in data set [20] of 25 mg/kg/day. The Vd in [22] was 3.6 L/kg. For the same molecule, in the data set on Rattus norvegicus [23], the result was Active. Also, the Occ in the data set with Rattus norvegicus [24] was 86%.
With `O=C(c1ccc(CN2CCC(F)CC2)cc1)N1CCN(C2CC2)CC1`, in data set [1], the half-life was 1.1 h. Further, the results for the remaining at 0.25 h, 1 µM in [25] and in [12] were 26.8% and 83.6%, respectively. In addition, the IC50 in data set [5] is greater than 10 µM. Also, the concentration at 1 h in [9] worked out at 0.54 µM. In addition, the bioavailability in data set [10] worked out at 14%. The clearance in data set [14] is 41.4 mL/min/kg. Moreover, the Vd in data set [22] was 3.9 L/kg. In the data set on Rattus norvegicus [24], this molecule gave an Occ of 25%.
The molecule `O=C(c1ccc(CN2CCOCC2)cc1)N1CCN(C2CCC2)CC1` showed a half-life in data set [1] of 2.1 h. The molecule further yielded a Ki on Histamine H3 receptor of 0.0013 µM. Further, the remaining at 0.25 h, 1 µM came to 49.6% in [25] and 85.4% in data set [12]. The same molecule displayed a half-inhibitory concentration (IC50) in data set [5] greater than 10 µM. Besides, in data set [7], the Activity entry is on record as “Not Active”. The apical-to-basolateral permeability (Papp A→B) at 1 h, 10 µM in data set [8] turned out to be 71.2 ×10⁻⁶ cm/s. The concentration at 1 h in [9] was 8.1 µM. Moreover, the bioavailability in data set [10] is 85%. The same molecule gave a clearance in data set [14] of 34.9 mL/min/kg. Also, in data set [16], the Papp B→A at 10 µM amounted to 22.4 ×10⁻⁶ cm/s. Further, the Vd in [22] was found to be 6.4 L/kg. Besides, the Occ in the data set with Rattus norvegicus [24] came to 96%.
In turn, `CC(C)N1CCN(C(=O)c2ccc(CN3CCC(F)CC3)cc2)CC1` had a half-life in data set [1] of 7.6 h. The same molecule had a Ki on Histamine H3 receptor of 0.0015 µM. In addition, the remaining at 0.25 h, 1 µM in data set [25] came to 50%; in [12] it was 84.8%. Further, in data set [9], the concentration at 1 h amounted to 1.82 µM. In data set [10], this molecule returned a bioavailability of 17%. This molecule yielded a clearance in data set [14] of 44.2 mL/min/kg. In addition, the Vd in data set [22] was determined as 29.2 L/kg. In addition, the Occ with Rattus norvegicus [24] is listed as 92%.
